Assay results taken from ChEMBL document CHEMBL2040754, “Regioselective reaction: synthesis, characterization and pharmacological activity of some new Mannich and Schiff bases containing sydnone” (2012).

Key:
Format in all cases: functional
[1] = test system: Rattus norvegicus; assay: Antiinflammatory activity in Wistar albino rat assessed as reduction of carrageenan-induced paw edema at 20 mg/kg, po measured after 2 hrs by plethysmometer; set-up: scale not given: the % may be the effect or the level left
Outline: (§1)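 Rats 150e200 g dosed orally with test suspension 20 mg/kg, control given 1 mL of 1% carboxymethyl cellulose suspension. After 30 min, 0.1 mL of 1% carrageenan in normal saline injected subcutaneously into the sub-plantar region of the right hind paw. Paw volume read by plethysmometer at 0 h, 30, 60 and 120 min. Data as mean, one-way ANOVA then Dunnett's t-test.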

[2] = test system: Rattus norvegicus; assay: Analgesic activity in Wistar albino rat assessed as thermal-stimulus induced tail flick latency time at 20 mg/kg measured after 60 mins (reference value: 3.34 +/- 0.005 secs)
[3] = test system: Rattus norvegicus; assay: Analgesic activity in Wistar albino rat assessed as thermal-stimulus induced tail flick latency time at 20 mg/kg measured after 30 mins (reference value: 3.23 +/- 0.005 secs)
[4] = test system: Rattus norvegicus; assay: Antiinflammatory activity in Wistar albino rat assessed as reduction of carrageenan-induced paw edema at 20 mg/kg, po measured after 1 hr by plethysmometer; set-up: scale not given: the % may be the effect or the level left; outline: as §1
[5] = test system: Rattus norvegicus; assay: Analgesic activity in Wistar albino rat assessed as thermal-stimulus induced tail flick latency time at 20 mg/kg measured after 90 mins (reference value: 3.25 +/- 0.005 secs)
[6] = test system: Rattus norvegicus; assay: Antiinflammatory activity in Wistar albino rat assessed as reduction of carrageenan-induced paw edema at 20 mg/kg, po measured after 30 mins by plethysmometer; set-up: scale not given: the % may be the effect or the level left; outline: as §1

| Structure (SMILES) | Activity [1] [%] | Time [2] [s] | Time [3] [s] | Activity [4] [%] | Time [5] [s] | Activity [6] [%] |
| --- | --- | --- | --- | --- | --- | --- |
| Cc1ccc(-[n+]2noc([O-])c2/C=N/n2c(C(C)c3ccc(CC(C)C)cc3)nn(CN3CCOCC3)c2=S)cc1 (centres undefined) | 66.6 | 5.91 | 5.15 | 53 | 7.12 | 41.9 |
| CC(C)Cc1ccc(C(C)c2n[nH]c(=S)n2/N=C/c2c([O-])on[n+]2-c2ccccc2)cc1 (centres undefined) | 50.2 | 6.24 | 5.76 | 39.4 | 6.6 | 32.9 |
| COc1ccc2c(c1)c(CC(=O)O)c(C)n2C(=O)c1ccc(Cl)cc1 [INDOMETHACIN] | 70.1 | – | – | 65.8 | – | 58.1 |
| CC(C)Cc1ccc(C(C)c2nn(CN3CCCCC3)c(=S)n2/N=C/c2c([O-])on[n+]2-c2ccccc2)cc1 (centres undefined) | 67.9 | 5.73 | 4.56 | 56.1 | 6.8 | 45 |
| CC(C)=CCN1CC[C@]2(C)c3cc(O)ccc3C[C@H]1[C@H]2C [(+)-PENTAZOCINE] | – | 6.95 | 6.25 | – | 7.45 | – |
| COc1ccc(-[n+]2noc([O-])c2/C=N/n2c(C(C)c3ccc(CC(C)C)cc3)nn(CN3CCOCC3)c2=S)cc1 (centres undefined) | 65.8 | 5.92 | 4.77 | 57 | 6.82 | 49 |
| Cc1ccc(-[n+]2noc([O-])c2/C=N/n2c(C(C)c3ccc(CC(C)C)cc3)nn(CN3CCN(c4ccccc4)CC3)c2=S)cc1 (centres undefined) | 40.2 | 4.41 | 4.15 | 35.9 | 5.35 | 31.5 |
| COc1ccc(-[n+]2noc([O-])c2/C=N/n2c(C(C)c3ccc(CC(C)C)cc3)n[nH]c2=S)cc1 (centres undefined) | 64 | 6.3 | 5.41 | 55.2 | 7.23 | 48.6 |
| Cc1ccc(-[n+]2noc([O-])c2/C=N/n2c(C(C)c3ccc(CC(C)C)cc3)nn(CN3CCCCC3)c2=S)cc1 (centres undefined) | 54.1 | 4.31 | 3.92 | 46.9 | 5.1 | 39.1 |
| CCN1CCN(Cn2nc(C(C)c3ccc(CC(C)C)cc3)n(/N=C/c3c([O-])on[n+]3-c3ccccc3)c2=S)CC1 (centres undefined) | 54.5 | 5.39 | 4.4 | 46.9 | 6.41 | 38.7 |
| CC(C)Cc1ccc(C(C)c2nn(CN3CCOCC3)c(=S)n2/N=C/c2c([O-])on[n+]2-c2ccccc2)cc1 (centres undefined) | 65.3 | 6.1 | 4.92 | 55.3 | 6.9 | 43.7 |
| COc1ccc(-[n+]2noc([O-])c2/C=N/n2c(C(C)c3ccc(CC(C)C)cc3)nn(CN3CCCCC3)c2=S)cc1 (centres undefined) | 56.2 | 5.55 | 4.61 | 48.6 | 6.26 | 42.7 |
| Cc1ccc(-[n+]2noc([O-])c2/C=N/n2c(C(C)c3ccc(CC(C)C)cc3)n[nH]c2=S)cc1 (centres undefined) | 55.4 | 6.11 | 4.99 | 46.9 | 6.92 | 39.2 |
| CC(C)Cc1ccc(C(C)c2nn(CN3CCN(c4ccccc4)CC3)c(=S)n2/N=C/c2c([O-])on[n+]2-c2ccccc2)cc1 (centres undefined) | 38.5 | 5.03 | 4.19 | 34.2 | 6.05 | 27.9 |
| Cc1ccc(-[n+]2noc([O-])c2/C=N/n2c(C(C)c3ccc(CC(C)C)cc3)nn(CN3CCN(C)CC3)c2=S)cc1 (centres undefined) | 56.2 | 5.25 | 4.52 | 48.7 | 6.21 | 36.5 |
